The target in series [1] is Voltage-gated inwardly rectifying potassium channel KCNH2 (Homo sapiens, UniProt Q12809). The series can be described thus: Displacement of [35S]MK-499 from human ERG. In outline:
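hERG K+ channel binding assay measuring displacement of the radiolabelled channel blocker [35S]MK-499. Values are averages of at least three duplicates.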

Series [2] deals with T1, Fatty-acid amide hydrolase 1 (Rattus norvegicus, UniProt P97612).
T1 sequence (P97612 whole entry): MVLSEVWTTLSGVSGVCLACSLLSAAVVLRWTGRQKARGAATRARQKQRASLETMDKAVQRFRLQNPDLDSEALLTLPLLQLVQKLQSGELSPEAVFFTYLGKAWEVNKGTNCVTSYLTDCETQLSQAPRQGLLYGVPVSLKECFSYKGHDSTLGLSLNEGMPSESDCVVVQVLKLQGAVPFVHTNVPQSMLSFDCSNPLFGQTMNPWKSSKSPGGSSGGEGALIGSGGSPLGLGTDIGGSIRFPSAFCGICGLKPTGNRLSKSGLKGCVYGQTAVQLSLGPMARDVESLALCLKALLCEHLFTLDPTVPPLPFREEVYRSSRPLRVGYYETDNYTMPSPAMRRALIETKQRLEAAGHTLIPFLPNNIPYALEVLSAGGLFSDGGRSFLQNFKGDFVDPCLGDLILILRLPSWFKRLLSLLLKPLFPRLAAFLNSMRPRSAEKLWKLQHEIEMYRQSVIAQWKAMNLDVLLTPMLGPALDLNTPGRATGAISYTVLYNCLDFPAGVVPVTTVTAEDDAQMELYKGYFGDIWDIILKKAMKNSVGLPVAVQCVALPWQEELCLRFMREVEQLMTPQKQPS
The series can be described thus: Inhibition of rat FAAH lysate using AMCAA as substrate by fluorescence assay. Put shortly: (§1)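 In vitro assays, with values reported as the average of at least three duplicates.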

For series [3], the target named is T2, Fatty-acid amide hydrolase 1 (Homo sapiens, UniProt O00519).
T2 sequence (O00519 whole entry): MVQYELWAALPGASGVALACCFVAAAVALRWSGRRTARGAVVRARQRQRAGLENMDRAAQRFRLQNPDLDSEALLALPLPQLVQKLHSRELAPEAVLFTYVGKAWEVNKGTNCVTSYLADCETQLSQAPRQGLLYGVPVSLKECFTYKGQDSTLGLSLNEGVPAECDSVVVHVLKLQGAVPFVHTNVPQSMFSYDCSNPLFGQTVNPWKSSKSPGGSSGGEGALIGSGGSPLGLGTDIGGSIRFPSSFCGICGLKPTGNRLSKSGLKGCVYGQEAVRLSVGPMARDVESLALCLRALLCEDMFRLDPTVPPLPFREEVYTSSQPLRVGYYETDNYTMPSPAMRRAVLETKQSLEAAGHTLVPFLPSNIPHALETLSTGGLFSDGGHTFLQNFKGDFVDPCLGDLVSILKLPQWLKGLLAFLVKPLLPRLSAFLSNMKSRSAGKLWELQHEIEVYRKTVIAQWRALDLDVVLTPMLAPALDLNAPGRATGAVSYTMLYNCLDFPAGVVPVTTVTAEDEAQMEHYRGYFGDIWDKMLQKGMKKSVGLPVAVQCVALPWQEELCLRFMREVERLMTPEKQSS
The series can be described thus: Inhibition of human FAAH lysate using AMCAA as substrate by fluorescence assay. Put shortly:
as §1

Series [4] is described as follows: Bioavailability in rat at 1 mg/kg, iv and 1 to 2 mg/kg, po. It counts as ADME, organism-based. The note with it: in vivo. Put shortly:
(§2)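 Rat PK given 1 mg/kg iv in DMSO/PEG400/H2O 20/60/20 and 2 mg/kg po in either Imwitor/Tween 1/1 or PEG400/Tween80/H2O 40/10/50. Half-life, clearance, volume of distribution, dose-normalized AUC (AUCN) and oral bioavailability were derived.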

Series [5] is described as follows: Inhibition of human vesicular monoamine transporter. Put shortly: as §1
Series [6] in a line: Half life in rat at 1 mg/kg, iv and 1 to 2 mg/kg, po. It counts as ADME, organism-based. The note with it: in vivo. Put shortly: as §2
A short description of series [7]: Solubility in fasted state simulated intestinal fluid. It counts as ADME.
A short description of series [8]: Clearance in rat at 1 mg/kg, iv and 1 to 2 mg/kg, po. It counts as ADME, organism-based. As to conditions: in vivo. In outline: as §2
Series [9] deals with Rattus norvegicus. In words: Dose normalized AUC in rat at 1 mg/kg, iv and 1 to 2 mg/kg, po. It counts as ADME, organism-based. The note with it: in vivo. Put shortly:
as §2

Series [10] is described as follows: Volume of distribution at steady state in rat at 1 mg/kg, iv and 1 to 2 mg/kg, po. It counts as ADME, organism-based. As to conditions: in vivo, read-out: Vdss. Put shortly: as §2
Series [11] has as its system Rattus norvegicus. In words: Analgesic activity in Sprague-Dawley rat complete Freund's adjuvant-induced inflammatory pain model assessed as reversal of mechanical allodynia at 10 mg/kg, po single dose measured after 3 hrs. It counts as functional. In outline:
(§3)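 Inflammatory pain induced in rats by intraplantar injection of complete Freund's adjuvant into the hind paw. Mechanical allodynia was assessed at 1 and 3 h after a single oral dose. For each rat, percent reversal = (postdose – predose)/(preinjury – predose), averaged over n = 6.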

The test system of series [12] is Rattus norvegicus. In words: Analgesic activity in Sprague-Dawley rat complete Freund's adjuvant-induced inflammatory pain model assessed as reversal of mechanical allodynia at 30 mg/kg, po single dose measured after 1 hr. It counts as functional. Put shortly:
as §3

Series [13] concerns Rattus norvegicus. In words: Analgesic activity in Sprague-Dawley rat complete Freund's adjuvant-induced inflammatory pain model assessed as reversal of mechanical allodynia at 10 mg/kg, po single dose measured after 1 hr. It counts as functional. In outline: as §3
Series [14] deals with Rattus norvegicus. In words: Analgesic activity in Sprague-Dawley rat complete Freund's adjuvant-induced inflammatory pain model assessed as reversal of mechanical allodynia at 30 mg/kg, po single dose measured after 3 hrs. It counts as functional. Put shortly:
as §3

Series [15] concerns Rattus norvegicus. In words: Analgesic activity in Sprague-Dawley rat complete Freund's adjuvant-induced inflammatory pain model assessed as reversal of mechanical allodynia at 2 mg/kg/day, ip measured up to 5 days. It counts as functional, organism-based. In outline:
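Inflammatory pain induced in rats by intraplantar injection of complete Freund's adjuvant into the hind paws. Mechanical allodynia was followed under a chronic repeated-dosing paradigm across several days to check for loss of antinociception (tachyphylaxis).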

Converted amounts (≈) assume the structure as drawn. The source made the active and inactive calls. No cut-off for these calls is given here.

Sequence of Voltage-gated inwardly rectifying potassium channel KCNH2 (Q12809 whole entry): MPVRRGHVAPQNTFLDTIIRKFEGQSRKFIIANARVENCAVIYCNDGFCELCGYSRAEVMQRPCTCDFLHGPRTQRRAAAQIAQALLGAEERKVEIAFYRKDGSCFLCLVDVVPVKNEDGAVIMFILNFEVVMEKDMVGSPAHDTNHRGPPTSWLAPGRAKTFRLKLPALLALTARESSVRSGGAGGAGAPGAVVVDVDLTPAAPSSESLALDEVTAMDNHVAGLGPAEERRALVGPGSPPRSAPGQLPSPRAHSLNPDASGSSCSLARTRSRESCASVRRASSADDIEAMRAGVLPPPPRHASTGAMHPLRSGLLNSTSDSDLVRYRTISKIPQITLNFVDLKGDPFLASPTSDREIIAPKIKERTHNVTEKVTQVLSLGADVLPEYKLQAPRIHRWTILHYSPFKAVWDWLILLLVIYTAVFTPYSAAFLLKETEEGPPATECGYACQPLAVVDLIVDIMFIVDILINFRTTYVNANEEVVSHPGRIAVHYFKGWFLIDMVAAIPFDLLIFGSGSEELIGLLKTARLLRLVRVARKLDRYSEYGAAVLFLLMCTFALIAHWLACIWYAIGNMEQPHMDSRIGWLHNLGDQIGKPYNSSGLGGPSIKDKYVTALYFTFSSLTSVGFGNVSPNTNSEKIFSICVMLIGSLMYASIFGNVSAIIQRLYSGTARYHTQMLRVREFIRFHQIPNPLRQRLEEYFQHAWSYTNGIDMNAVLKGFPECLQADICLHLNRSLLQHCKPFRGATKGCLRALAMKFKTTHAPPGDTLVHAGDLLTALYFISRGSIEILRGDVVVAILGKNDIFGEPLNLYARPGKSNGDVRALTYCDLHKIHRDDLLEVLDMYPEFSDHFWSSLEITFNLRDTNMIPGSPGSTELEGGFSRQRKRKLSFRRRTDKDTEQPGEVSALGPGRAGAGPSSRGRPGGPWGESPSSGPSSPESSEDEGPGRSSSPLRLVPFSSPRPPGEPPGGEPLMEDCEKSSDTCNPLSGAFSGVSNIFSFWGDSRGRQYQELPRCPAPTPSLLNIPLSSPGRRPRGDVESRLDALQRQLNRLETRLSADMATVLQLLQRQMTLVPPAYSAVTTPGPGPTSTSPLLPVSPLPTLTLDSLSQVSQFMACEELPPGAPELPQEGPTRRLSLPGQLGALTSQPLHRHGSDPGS

`Clc1ccc(Sc2c[nH]nc2-c2ccc3c(c2)OCCO3)cc1` showed a Ki in series [1] of 1540 nM. Moreover, the IC50 worked out at 125 nM in series [2] and 119 nM in series [3].

As to `CS(=O)(=O)c1ccc(-c2nc(-c3ccccc3)oc2Sc2ccc(Cl)cc2)cc1`, the inhibition constant (Ki) in series [1] is 28500 nM. Also, the results for the IC50 in [2] and in series [3] were 6 nM and 13 nM, respectively.

Consider `CS(=O)(=O)c1ccc(-c2nn(-c3ccc(F)cc3)cc2Sc2ccc(Cl)cc2)cc1`, for which the bioavailability in series [4] amounted to 100%. Also, the EC50 in series [5] was found to be 363 nM. In [1], this compound showed a Ki of 637 nM. This compound gave a half-life in series [6] of 1.79 h. The same compound registered a solubility in series [7] of 3 µg/mL (≈ 6.54 µM). Besides, in [8], the clearance stood at 34 mL/min/kg. Also, in series [2], the IC50 was 6 nM. The same compound returned an AUC/dose in the series on Rattus norvegicus [9] of 1.06 µM·kg·h/mg. For the same compound, the Vd in [10] turned out to be 8.4 L/kg.

As for `CC(C)(O)c1cnc(-c2nn(-c3ccc(F)cc3)cc2Sc2ccc(Cl)cc2)cn1`, the bioavailability in series [4] is 96%. Besides, the Activity in the series on Rattus norvegicus [11] is on record as 38%; with Rattus norvegicus [12] it was 58%; in the series with Rattus norvegicus [13], 42%; with Rattus norvegicus [14], 40%. In series [5], a half-maximal effect (EC50) was put at 1160 nM. The compound further had a Ki in series [1] of 740 nM. Besides, in series [6], the half-life was 4.9 h. The same compound yielded a clearance in [8] of 33.8 mL/min/kg. Moreover, the half-maximal inhibitory concentration (IC50) was 10 nM in series [2] and 32 nM in [3]. The compound also had an AUC/dose in the series on Rattus norvegicus [9] of 1.07 µM·kg·h/mg. In addition, the Vd in series [10] worked out at 15.8 L/kg.

Turning to `Cc1c(C(=O)c2cccc3ccccc23)c2cccc3c2n1[C@H](CN1CCOCC1)CO3`, the result with Rattus norvegicus [15] was inactive.
